# Data reported in the RNAGym collection of RNA variant scans (doi:10.1126/science.aae0568).
# This sample holds only a part of the variants without activity.
# B1: tRNA (parent)
# chain: GUUCCGUUGGCGUAAUGGUAACGCGUCUCCCUCCUAAGGAGAAGACUGCGGGUUCGAGUCCCGUACGGAACG
# Variants of: B1
# Test: yeast fitness relative to wild type (ratio to wild type); higher = fitter; tRNA-Arg(CCU), competitive growth, 37 C, YPD
# In short: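 Amplicons of the tRNA-Arg(CCU) gene were sequenced, 100-nucleotide paired-end, from the start population and from each end population of a pooled yeast competition. The competition, in six parallel replicates, lasted 24 hours in YPD at 37°C. Fitness relative to wild type was calculated from changes in genotype frequencies. Genotypes had to have ≥ 100 starting reads, and estimates < 0.5 were set to 0.5.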
row,Variant,yeast fitness
1,C4U A21G C46A U54C,0.791
2,C4U A21G C49U,1.01
3,C4U A36C C61A,0.705
4,C4U A36C U59A,≤ 0.5
5,C4U A36G C61U,0.73
6,C4U A36G G39A,0.679
7,C4U A36U A40C,0.64
8,C4U A36U A40C A65C,≤ 0.5
9,C4U A36U A45C C61G A70C,0.852
10,C4U A36U G41C C55U U64C,0.587
11,C4U A37C G41C,0.577
12,C4U A37C G63A,0.593
13,C4U A37G,0.875
14,C4U A37G G39C C61U,≤ 0.5
15,C4U A37U A43U,≤ 0.5
16,C4U A37U A70U,0.676
17,C4U A40G,0.997
18,C4U A40G A43U C55G,0.584
19,C4U A40U G58C,0.734
20,C4U A40U G68U,0.708
21,C4U A42C A43C C49U A70C,≤ 0.5
22,C4U A42C A45G C66A A69U,≤ 0.5
23,C4U A42C C61G A65U,0.62
24,C4U A42G G58A,0.717

row,Variant,yeast fitness
1,C4U A42G U47C G58A,≤ 0.5
2,C4U A42U,0.944
3,C4U A43G,1
4,C4U A43G G68C,0.553
5,C4U A45C,0.939
6,C4U A45C G51A,0.501
7,C4U A45G,0.856
8,C4U A45U G68C,0.7
9,C4U A57U,0.635
10,C4U A57U C61U,0.605
11,C4U A65C,0.873
12,C4U A65G,0.877
13,C4U C5A A36C A42G G52A,0.578
14,C4U C5A C66U,0.61
15,C4U C5G A37C,≤ 0.5
16,C4U C5G A40G G51C U59A C61A A69U,≤ 0.5
17,C4U C5G C11U C29U U32A C33U G67U A70G,≤ 0.5
18,C4U C5G C29G C31G A37C,0.627
19,C4U C5G C29G C31G A37C C66A,0.66
20,C4U C5G C29G C31G A37C U54A,≤ 0.5
21,C4U C5G C29G C31G A37U C66A,≤ 0.5
22,C4U C5G C31G G50C,≤ 0.5
23,C4U C5G C66U,0.564
24,C4U C5G G41A U59C,≤ 0.5

row,Variant,yeast fitness
1,C4U C5U C31G A45G,≤ 0.5
2,C4U C11A A37C C66A,0.535
3,C4U C11A A37C G67C,≤ 0.5
4,C4U C11A G12A U28C G44C,≤ 0.5
5,C4U C11G A20G C34U,≤ 0.5
6,C4U C11G C22G C62U,≤ 0.5
7,C4U C11G C29A U54A A57U,≤ 0.5
8,C4U C11G C29A U54A U59G,≤ 0.5
9,C4U C11G C29U,≤ 0.5
10,C4U C11G G51A U59A C62G,≤ 0.5
11,C4U C11G U16C C34A C60U A69G,≤ 0.5
12,C4U C11U A15G C34U U54C C55U,0.501
13,C4U C11U C22G C61A,≤ 0.5
14,C4U C11U C24A U47G,0.557
15,C4U C11U C30G G68C,0.593
16,C4U C11U C33U C62A,≤ 0.5
17,C4U C11U G23C A37U G44A,≤ 0.5
18,C4U C11U G67A A69C,≤ 0.5
19,C4U C11U U26G U28C A37G G41A C49G,≤ 0.5
20,C4U C22A A40C,≤ 0.5
21,C4U C22A A40C C55G A57C A69U,≤ 0.5
22,C4U C22G A36C C62G A70C,≤ 0.5
23,C4U C22G A57U G63C,≤ 0.5
24,C4U C22G G48A C60G,≤ 0.5

row,Variant,yeast fitness
1,C4U C22G G67U,0.638
2,C4U C22U A42C,≤ 0.5
3,C4U C22U C33U,0.565
4,C4U C22U C55G,≤ 0.5
5,C4U C22U C55U,0.544
6,C4U C24A A57G G68C,≤ 0.5
7,C4U C24A A69U,0.601
8,C4U C24A C62U A69U,≤ 0.5
9,C4U C24A U26A,≤ 0.5
10,C4U C24A U59G C62U A70G,≤ 0.5
11,C4U C24G,0.591
12,C4U C24G U26A U28G A65U,≤ 0.5
13,C4U C24G U26A U28G U32A,≤ 0.5
14,C4U C24U,0.944
15,C4U C24U A36C C61G,≤ 0.5
16,C4U C24U C27A C60G G67C,≤ 0.5
17,C4U C24U U26C G68A,≤ 0.5
18,C4U C24U U54A,≤ 0.5
19,C4U C27A C30U A37U C60G,0.639
20,C4U C27A C31U A43U,0.57
21,C4U C27A G51C,0.562
22,C4U C27U G39C U47A,≤ 0.5
23,C4U C27U U47C,0.734
24,C4U C27U U54A,≤ 0.5

row,Variant,yeast fitness
1,C4U C29A,0.691
2,C4U C29A C31G A42C A45U,≤ 0.5
3,C4U C29A G58A C61G A70U,0.548
4,C4U C29U C31A C55U A57C,≤ 0.5
5,C4U C29U G48A,0.662
6,C4U C30A C61A A70U,0.536
7,C4U C30A C61U,0.812
8,C4U C30A C62U,0.792
9,C4U C30A G50U,0.715
10,C4U C30A G63A,0.828
11,C4U C30A U53C A70C,≤ 0.5
12,C4U C30G A36U C55U,≤ 0.5
13,C4U C30G A36U C66A,≤ 0.5
14,C4U C30U C34U,≤ 0.5
15,C4U C31G A45C C49A,≤ 0.5
16,C4U C31G C46U,0.921
17,C4U C31G C55U,0.579
18,C4U C31U,0.966
19,C4U C31U A37C,0.532
20,C4U C33A G48C,≤ 0.5
21,C4U C33U G50C,≤ 0.5
22,C4U C34G,0.768
23,C4U C34G A37C,0.539
24,C4U C34G A69C,0.664

row,Variant,yeast fitness
1,C4U C34G G41C G56C G58A G63C A65U,≤ 0.5
2,C4U C34G U35A A42U,≤ 0.5
3,C4U C34U,0.737
4,C4U C46G,0.981
5,C4U C46G G63C C66A,≤ 0.5
6,C4U C49A,0.787
7,C4U C49U,0.989
8,C4U C60G G63A,0.706
9,C4U C66A,0.746
10,C4U G6A,0.901
11,C4U G6A A40G A43G C49U,≤ 0.5
12,C4U G6A C29G G41A C60A,≤ 0.5
13,C4U G6A C34A A70C,≤ 0.5
14,C4U G6A C34U,≤ 0.5
15,C4U G6A C46G,0.623
16,C4U G6A G9A U13C U28C,≤ 0.5
17,C4U G6A U8G C31U G63A,≤ 0.5
18,C4U G6A U13C U28C,0.616
19,C4U G9A,0.927
20,C4U G9A C22G A42U G56A,≤ 0.5
21,C4U G9A C24G A37C A57U,0.543
22,C4U G9A C49U G50A,0.644
23,C4U G9A C61G,0.566
24,C4U G9C,0.688

row,Variant,yeast fitness
1,C4U G9C A69C,0.594
2,C4U G9C C29G C34G C60G,≤ 0.5
3,C4U G10A,0.644
4,C4U G10A A14U C46U,≤ 0.5
5,C4U G10A A15C A57C C66G,≤ 0.5
6,C4U G10A A43U C55G G56A,≤ 0.5
7,C4U G10A C11G A20G C27G A65G,≤ 0.5
8,C4U G10A U28A,≤ 0.5
9,C4U G10A U28A A70U,≤ 0.5
10,C4U G10C A14C C27G,0.546
11,C4U G10C G48C C62A,≤ 0.5
12,C4U G10C U47C U59A A69U,≤ 0.5
13,C4U G12A,1.11
14,C4U G12A A20G C22U,0.532
15,C4U G12A A20G C22U U35A A45C,≤ 0.5
16,C4U G12A C31A A42U,≤ 0.5
17,C4U G12A C62U,0.73
18,C4U G12A G39C G44A A57U,≤ 0.5
19,C4U G12A G67A,0.674
20,C4U G12A U16A G51A U54A,≤ 0.5
21,C4U G12A U19C U26A,≤ 0.5
22,C4U G12C A20G U47A C49U A57U C61A G68A,≤ 0.5
23,C4U G12C C49G,0.533
